According to PubChem BioAssay:
Unmarked numbers belong to inactive results. Results filed as inconclusive are left out. Active and inactive are the calls of the source.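 Rule for the calls, unless noted: active = growth inhibition above 25% in both replicates, a cutoff set 3 SD above the mean; inconclusive = above 25% in only one replicate; inactive = the rest.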

Assays:
[1] = OD615 S. cerevisiae growth inhibition, permissive medium, pilot counter-assay, permissive growth control for S. cerevisiae lifespan shortening project (AID 705); conditions: OD615, 24 h, at 10 µM, active compounds read high
Summary of the method: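 Material: engineered DeaD yeast; compound dosing: one dose 10 µM, DMSO 0.25% final; measure: yeast growth inhibition indicated by reduced 24 h OD615; detection: OD615 turbidity read; incubation: cells pre-grown 4 h, then 24 h compound exposure, 30 °C humidified; medium: permissive synthetic complete medium with raffinose and galactose carbon sources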

[2] = Restrictive medium S. cerevisiae growth inhibition, OD615, pilot screen of yeast lifespan reduction project, restrictive growth control (AID 706;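 active = growth inhibition above a set limit, 3 SD over mean compound inhibition, in both replicates, cut at about 43% in these data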;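 note: modified DeaD lifespan yeast strain shifted to restrictive glucose medium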); conditions: OD615, 48 h, at 10 µM, active compounds read high
Summary of the method: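 material = engineered S. cerevisiae DeaD strain | medium = glucose-based CSMM-D restrictive medium | times = 4 h pre-incubation, 48 h exposure at 30 °C | technique = OD615 absorbance reading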

[3] = viability gain of MRP-1-high H69AR cells under doxorubicin, pilot screen, MRP-1 activator project, CellTiter-Glo, duplicate (AID 807;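 active = viability increase at or above a cutoff of the median across tested compounds plus 3 SD, cut at about 8.5% in these data, passing the limit was not always enough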;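 note: compound pretreatment 18-22 h then 72 h combined with doxorubicin; 0% = doxorubicin alone and 100% = vehicle without doxorubicin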); conditions: H69AR viability with doxorubicin, CellTiter-Glo luminescence; at 10 µM; active compounds read high
[4] = growth suppression of beta-catenin knockout HCT116, pilot screen, human colon tumor cells (AID 823;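 active = cell viability at or below a set limit in both duplicate runs, the limit being the all-compound median minus 4 SD, cut at about 23% in these data, passing the limit was not always enough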;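 note: 0% = wells killed by 20 µM Hyamine and 100% = untreated DMSO cell wells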); conditions: CellTiter-Glo, 60 h, at 10 µM, active compounds read low
[5] = growth suppression of PTEN-deleted HCT116, pilot screen, cell-based, HCT116 clonal line, CellTiter-Glo (AID 824;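 active = viability at or below 27.92% in each of two runs, the all-compound median minus 4 SD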;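 note: 0% = 20 µM Hyamine control and 100% = vehicle cell control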); conditions: 60 h, at 10 µM, active compounds read low
[6] = inhibitors of the yeast RAM network, pilot screen, dse1pr::URA3 reporter, 5-FOA selection (AID 869;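 active = inhibition over a set limit, the all-compound mean plus 3 SD, in both replicate runs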;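 note: 0% = DMSO wells with no growth and 100% = 10 µM 1-NA-PP1 with full growth; RAM network block rescues cells from 5-FOA so hits raise OD615 growth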); conditions: S. cerevisiae dse1pr::URA3 5-FOA growth, OD615, 2 d; at 10 µM; active compounds read high; strain carries analog-sensitive mutant Cbk1 kinase
[7] = RAM signaling pathway blockade in yeast – S. cerevisiae, Pdr1DBD-CYC8 efflux-inhibited sensitized strain, primary screen (AID 1298;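 active = RAM network inhibition above 8.4% in each of two replicates, 3 SD over the compound average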;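 note: 0% = DMSO untreated cells without growth and 100% = 10 µM 1-NA-PP1 full growth; higher means more yeast growth rescued from 5-FOA killing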); conditions: S. cerevisiae cbk1-as DSE1-URA3 strain, 5-FOA growth OD615, 2 d; at 50 µM; active compounds read high

| Structure (SMILES) | growth inhibition [1] | growth inhibition [2] | viability increase [3] | viability [4] | viability [5] | inhibition [6] | RAM network inhibition [7] |
| --- | --- | --- | --- | --- | --- | --- | --- |
| O=C(CSc1oc(-c2ccco2)nc1S(=O)(=O)c1ccc(F)cc1)NCC1CCCO1 (configuration not stated) | -6.81% | 0.32% | -1.31% | 101% | 106% | 0.295% | 3.81% |
| Nc1nc(SCC(=O)OCc2ccccc2)[nH]c(=O)c1NC(=O)c1ccco1 | -8.4% | -11.7% | -1.48% | 101% | 98.7% | 1.36% | -0.54% |
| CCn1c(=O)c2cc(C(=O)Nc3cc(C)on3)sc2c2ccccc21 | -16.6% | -25.2% | -6.36% | 92.1% | 71.5% |  | 4.19% |
| N#Cc1nc(-c2ccc(F)cc2)oc1NCCN1CCOCC1 | -0.47% | -8.75% | -2.06% | 96% | 92.3% |  | 7.83% |
| O=C(CSc1nc2ccccc2o1)NCc1ccc2c(c1)OCO2 | -8.6% | -2.3% | 4.28% | 94.8% | 83.9% |  | 2.68% |
| CCOC(=O)N1CCN(CC(O)c2ccc3cc[nH]c3c2)CC1 (configuration not stated) | -10.8% | -0.09% | -3.2% | 88.8% | 88.4% | 1.44% | 1.94% |
| CCCSc1nc2c(cnn2-c2ccccc2)c(=O)[nH]1 | -12.6% | -17.8% | -0.89% | 105% | 95.7% |  | -0.83% |
| c1csc(Cc2nc3ccccc3[nH]2)c1 | -8.51% | -11.8% | 0.14% | 97.8% | 100% | 2.71% | -0.01% |
| O=S(=O)(c1cccc2cccnc12)N(CCO)CCO | -15.2% | -15.5% | -0.99% | 103% | 101% | 2.62% | 2.69% |
| CCCCNC(=O)c1ccc2c(c1)N(CC)C(=O)c1ccccc1S2(=O)=O | -1.9% | -1.83% | 0.81% | 93.8% | 87.3% | 0.255% | -2.03% |
| CC1=C(C(=O)N2CCOCC2)C(c2cccs2)NC(=O)N1 (configuration not stated) | 1.45% | -1.81% | -0.8% | 99.8% | 99.9% | 1.26% | 3.01% |
| COc1ccc(C(=O)n2nc(C)cc2C)cc1Br | -8.38% | -1.95% | -0.08% | 101% | 99.3% |  | -0.42% |
| CCSC1=C(C#N)C(c2ccc(F)cc2)CC(=O)N1 (configuration not stated) | 5.18% | -4.98% | 1% | 93.4% | 101% | 0.48% | 2.29% |
| CCOC(=O)C1CCN(S(=O)(=O)c2ccc3c4c(cccc24)C(=O)N3)CC1 | -4.42% | -7.67% | -3.39% | 96.5% | 85.7% | 1.76% | 2.83% |
| O=C(NCc1ccc(Cl)cc1)C1CCCN(S(=O)(=O)c2cnc[nH]2)C1 (configuration not stated) | 1.47% | -8.94% | 1.36% | 106% | 92.4% | 2.04% | 1.09% |
| Cc1nnc(NC(=O)CSc2nnc(Cc3cccn3C)n2-c2cccc(C)c2C)s1 | 6.78% | 31% | -0.56% | 100% | 87.2% |  | -0.2% |
| O=C(c1ccc(S(=O)(=O)N2CCCCC2)cc1)N1CCN=C1SCc1cccnc1 | -1.57% | -2.72% | 1.27% | 89.4% | 89.3% | 1.77% | 4.85% |
| CC(C)CCNC(=O)CCS(=O)(=O)c1cccc2nonc12 | -8.87% | -22.1% | -1.75% | 105% | 103% | 1.04% | 4.52% |
| Cn1c(Cn2c(=O)sc3ccccc32)nnc1SCC(=O)Nc1ccccc1 | -7.53% | -2.15% | -1.41% | 99.5% | 98.1% |  | 13% |

| Structure (SMILES) | growth inhibition [1] | growth inhibition [2] | viability increase [3] | viability [4] | viability [5] | inhibition [6] | RAM network inhibition [7] |
| --- | --- | --- | --- | --- | --- | --- | --- |
| CC(=O)N1CCN(CCN=CC2=C(O)CC(c3cccs3)CC2=O)CC1 (configuration not stated) | -6.7% | -2.31% | -0.76% | 93.1% | 103% | -0.455% | -0.41% |
| Cn1cccc1Cc1nnc(SCC(=O)Nc2nccs2)n1CCc1ccccc1 | 19.9% | 62.6% (active) | -2.32% | 103% | 85.8% | 1.12% | 2.48% |
| CCCCn1c(CNC(C)=O)nc2ccccc21 | -2.36% | 0.94% | -1.24% | 98.1% | 100% |  | 1.93% |
| COc1ccccc1OCC(O)CN1C(=O)NC(C)(C)C1=O (configuration not stated) | -7.73% | -7.44% | -0.34% | 93.4% | 91.6% |  | 2.29% |
| Cc1ccccc1-n1c(Cn2c(=O)sc3ccccc32)nnc1SC(C)C | 5.19% | 6.75% | -0.49% | 84% | 78.4% |  | 6.91% |
| Cc1occc1C(=O)NCc1cccs1 | -6.07% | -2.95% | -1.27% | 91% | 95.9% | 0.455% | -0.16% |
| Cc1cc(N2CCN(C3CCCCC3)CC2)n2nc(C)nc2n1 | 5.17% | 4.13% | -2.07% | 93.5% | 96.2% | 2.16% | 5.03% |
| O=C(CSc1oc(-c2ccccc2)nc1S(=O)(=O)c1ccc(F)cc1)NCC1CCCO1 (configuration not stated) | 4.64% | 0.925% | -3.53% | 86.3% | 89% |  | 2.32% |
| CCOc1ccc(N(CC(=O)Nc2cccc(Cl)c2)S(=O)(=O)c2c(C)noc2C)cc1 | -14.8% | -4.69% | -7.01% | 39.2% | 45.7% |  | 12.6% |
| Cc1ccc(Cn2ccc(NC(=O)c3cc(C(C)C)on3)n2)cc1 | -13.5% | 5.14% | 0.94% | 97.1% | 95.1% | 1.97% | 4.18% |
| CCOC(=O)CSC(CC)C(=O)Nc1nnc(C(C)C)s1 (configuration not stated) | 5.7% | 9.58% | -1.46% | 94.6% | 94.7% | 1% | 9.23% |
| O=C(COC(=O)c1cnccn1)c1ccc2c(c1)CCCC2 | -11.3% | -17.1% | -1.19% | 91.9% | 88.6% | 1.32% | 1.14% |
| O=C(c1nnc(Cc2ccc(Cl)cc2)o1)N1CCc2ccccc2C1 | -7.83% | 7.34% | 3.24% | 103% | 107% | 0.135% | 4.39% |
| O=C(NC1CCCc2ccccc21)c1cccnc1 (configuration not stated) | -4.71% | -1.41% | -1.04% | 91.4% | 93% | 1.98% | 0.22% |
| CC1CCN(C(=O)CSc2nnc(-c3ccco3)o2)CC1 | 0.09% | 6.93% | 0.32% | 106% | 102% | 2.54% | 1.64% |
| CC(C)C(NS(=O)(=O)c1ccc2c(c1)oc(=O)n2C)C(=O)N1CCN(Cc2ccccc2)CC1 (configuration not stated) | -5.8% | -20.3% | -3.99% | 88.9% | 92% | 2.62% | -2.73% |
| Cc1ccc(S(=O)(=O)NCc2nc3ccccc3[nH]2)cc1 | -4.75% | 4.05% | 1.61% | 98.7% | 97.8% | 2.42% | 1.58% |
| COc1ccccc1C1NC(=O)NC(C)=C1C(=O)Nc1cccc(C)c1C (configuration not stated) | -5.33% | -10.3% | -1.32% | 105% | 102% | 0.77% | -1.38% |
